Measurements reported in ChEMBL document CHEMBL1139452, “Synthesis and structure-activity relationships of 5,6,7,8-tetrahydro-4H-thieno[3,2-b]azepine derivatives: novel arginine vasopressin antagonists” (J Med Chem, 2004).

Legend:
[1] = tested on: Rattus norvegicus; test: Antagonistic effect against AVP-induced hypertension in rats after intravenous administration; type: functional; conditions: read-out: ID50 (the source's name)
How it was run: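 Male Sprague Dawley rats (250–350 g) under urethane anaesthesia (1.3 g/kg ip), with femoral artery and vein catheters, held at 37 °C. Compound or vehicle given iv (1 mL/kg) 2 min before AVP 30 mU/kg iv. ID50 is the dose inhibiting the maximal pressor response by 50%; n = 3, mean ± SEM.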

[2] = tested on: Rattus norvegicus; test: Diuretic effect was determined after peroral administration at a dose of 10 mg/kg in rats; type: functional, Urine; conditions: route oral
How it was run: (§1)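 Male Sprague Dawley rats (250–350 g) fasted 16–20 h, some also without water for 16–20 h. Compound or vehicle given orally. Spontaneously voided urine collected over 4 h in metabolic cages and reported as mL/4 h; n = 3, mean ± SEM.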

[3] = biological target: Vasopressin V2 receptor (Homo sapiens, UniProt P30518); test: Inhibitory activity against human recombinant arginine vasopressin V2 receptor using [3H]AVP as radioligand in CHO cells; type: cell-based
Vasopressin V2 receptor (Homo sapiens, UniProt P30518), sequence (P30518 whole entry): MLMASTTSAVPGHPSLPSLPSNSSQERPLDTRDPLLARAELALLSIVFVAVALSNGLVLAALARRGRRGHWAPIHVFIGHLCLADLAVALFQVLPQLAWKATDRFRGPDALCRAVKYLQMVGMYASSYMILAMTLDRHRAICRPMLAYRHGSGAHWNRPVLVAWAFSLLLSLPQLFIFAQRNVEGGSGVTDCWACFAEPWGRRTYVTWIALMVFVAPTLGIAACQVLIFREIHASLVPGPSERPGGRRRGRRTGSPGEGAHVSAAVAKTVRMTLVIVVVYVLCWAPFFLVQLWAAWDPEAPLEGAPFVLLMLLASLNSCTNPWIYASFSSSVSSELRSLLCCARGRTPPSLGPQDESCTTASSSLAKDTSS
How it was run: (§2)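 Competition binding on plasma membrane preparations, with [3H]AVP (80 Ci/mmol, 1–2 nM) and graded test compound, in 100 mM Tris-HCl pH 7.5, 5 mM MgCl2, 1 mM EDTA, 0.1% BSA, ≤1% final DMSO. Incubated 20 min at 37 °C, stopped with ice-cold Tris pH 8.0, filtered on GF/B. Nonspecific binding: 1 μM AVP. IC50 by regression of displacement curves; n = 3, mean ± SEM.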

[4] = biological target: Vasopressin V2 receptor (Rattus norvegicus, UniProt Q00788); test: Inhibitory activity against arginine vasopressin V2 receptor using [3H]AVP as radioligand in rat […] medulla; type: tissue-based; how it was run: as §2
Vasopressin V2 receptor (Rattus norvegicus, UniProt Q00788), sequence (Q00788 whole entry): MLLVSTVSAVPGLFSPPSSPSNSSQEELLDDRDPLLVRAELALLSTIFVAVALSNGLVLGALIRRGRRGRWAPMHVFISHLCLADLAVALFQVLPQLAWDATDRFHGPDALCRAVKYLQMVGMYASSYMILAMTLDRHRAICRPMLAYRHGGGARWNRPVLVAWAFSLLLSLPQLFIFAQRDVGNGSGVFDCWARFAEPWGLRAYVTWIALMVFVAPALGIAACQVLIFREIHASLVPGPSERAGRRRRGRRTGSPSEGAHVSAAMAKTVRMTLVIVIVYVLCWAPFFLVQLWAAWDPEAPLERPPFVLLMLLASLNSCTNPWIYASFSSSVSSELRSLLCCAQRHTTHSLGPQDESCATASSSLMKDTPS

[5] = biological target: Vasopressin V1 receptor (Homo sapiens, UniProt P37288+P47901); test: Inhibitory activity against arginine vasopressin V1 receptor using [3H]AVP as radioligand in human platelet; how it was run: as §2
[6] = biological target: Vasopressin V1 receptor (Rattus norvegicus, UniProt P48974+P30560); test: Inhibitory activity against arginine vasopressin V1 receptor using [3H]AVP as radioligand in rat liver; how it was run: as §2
[7] = tested on: Rattus norvegicus; test: Diuretic effect was determined after peroral administration at a dose of 30 mg/kg in rats; type: functional, Urine; conditions: route oral; how it was run: as §1

Row | Compound | ED50 [1] [mg/kg] | Urine volume [2] [ml 4hr-1] | IC50 [3] [nM] | IC50 [4] [nM] | IC50 [5] [nM] | IC50 [6] [nM] | Urine volume [7] [ml 4hr-1]
1 | O=C(Nc1ccc(C(=O)N2CCCN(Cc3cccnc3)c3sccc32)cc1)c1ccccc1-c1ccccc1 | 0.14 | 1.2 | 60 | 30 | 700 | 500 | –
2 | COc1cc(C(=O)N2CCCC(N(C)C)c3sccc32)ccc1NC(=O)c1ccccc1-c1ccccc1 (stereo not given) | > 0.3 | 9.3 | 20 | 10 | 3000 | 2000 | 12
3 | O=C(Nc1ccc(C(=O)N2CCCN(CCN3CCCC3)c3sccc32)cc1)c1ccccc1-c1ccccc1 | > 0.3 | 6.3 | 200 | 10 | 800 | 200 | –
4 | CN(C)CCN(C)CCCCOc1cc(C(=O)N2CCCCc3sccc32)ccc1NC(=O)c1ccccc1-c1ccccc1 | 0.02 | 10.2 | 80 | 8 | 5 | 20 | –
5 | CN1CCN(CCN2CCCN(C(=O)c3ccc(NC(=O)c4ccccc4-c4ccccc4)cc3)c3ccsc32)CC1 | > 0.3 | 7.4 | 50 | 10 | 1000 | 200 | –
6 | CN(C)C1CCN(C(=O)COc2cc(C(=O)N3CCCCc4sccc43)ccc2NC(=O)c2ccccc2-c2ccccc2)CC1 | 0.02 | 15 | 8 | 4 | 50 | 20 | –
7 | O=C(Nc1ccc(C(=O)N2CCCN(Cc3ccccc3)c3sccc32)cc1)c1ccccc1-c1ccccc1 | > 0.3 | – | 80 | 70 | 400 | 500 | –
8 | CN1CCCN(CC(=O)N2CCCN(C(=O)c3ccc(NC(=O)c4ccccc4-c4ccccc4)cc3)c3ccsc32)CC1 | – | – | > 10000 | 100 | > 10000 | > 10000 | –
9 | CCN(CC)C1CCN(C(=O)CCCOc2cc(C(=O)N3CCCCc4sccc43)ccc2NC(=O)c2ccccc2-c2ccccc2)CC1 | 0.01 | 18 | 9 | 6 | 4 | 4 | –
10 | O=C(Nc1ccc(C(=O)N2CCCCc3sccc32)cc1OCCCC(=O)N1CCC(N2CCCCC2)CC1)c1ccccc1-c1ccccc1 | 0.03 | 8 | 30 | 20 | 10 | 20 | –
11 | CN1CCN(CCCCOc2cc(C(=O)N3CCCCc4sccc43)ccc2NC(=O)c2ccccc2-c2ccccc2)CC1 | < 0.01 | 16.9 | 1 | 7 | 5 | 3 | –
12 | CN1CCCN(C(=O)CCCOc2cc(C(=O)N3CCCCc4sccc43)ccc2NC(=O)c2ccccc2-c2ccccc2)CC1 | 0.008 | 19.1 | 10 | 3 | 50 | 20 | –
13 | O=C(Nc1ccc(C(=O)N2CCCCc3sccc32)cc1O)c1ccccc1-c1ccccc1 | 0.04 | 2.3 | < 10 | < 10 | 60 | 200 | –
14 | CN1CCCN(CCCOc2cc(C(=O)N3CCCCc4sccc43)ccc2NC(=O)c2ccccc2-c2ccccc2)CC1 | 0.03 | 18.3 | 2 | < 1 | < 1 | 2 | –
15 | CN1CCN(C(=O)CCCOc2cc(C(=O)N3CCCCc4sccc43)ccc2NC(=O)c2ccccc2-c2ccccc2)CC1 | 0.03 | 17.6 | 6 | 1 | 10 | 20 | –
16 | CN(C)C1CCN(C(=O)CCCOc2cc(C(=O)N3CCCCc4sccc43)ccc2NC(=O)c2ccccc2-c2ccccc2)CC1 | 0.005 | 22 | 20 | 3 | 3 | 6 | –
17 | CN(C)CCN1CCCN(C(=O)c2ccc(NC(=O)c3ccccc3-c3ccccc3)cc2)c2ccsc21 | 0.31 | 6.7 | 80 | 20 | 400 | 300 | –
